Results published in ChEMBL document CHEMBL1157570, “Development of potent and selective inhibitors of ecto-5'-nucleotidase based on an anthraquinone scaffold” (J Med Chem, 2010).

The compounds below were run against T1, 5'-nucleotidase (Rattus norvegicus, UniProt P21588) (assay: Inhibition of rat ecto-5'-nucleotidase expressed in Sf9 cells by capillary electrophoresis method).
T1 sequence (P21588 whole entry): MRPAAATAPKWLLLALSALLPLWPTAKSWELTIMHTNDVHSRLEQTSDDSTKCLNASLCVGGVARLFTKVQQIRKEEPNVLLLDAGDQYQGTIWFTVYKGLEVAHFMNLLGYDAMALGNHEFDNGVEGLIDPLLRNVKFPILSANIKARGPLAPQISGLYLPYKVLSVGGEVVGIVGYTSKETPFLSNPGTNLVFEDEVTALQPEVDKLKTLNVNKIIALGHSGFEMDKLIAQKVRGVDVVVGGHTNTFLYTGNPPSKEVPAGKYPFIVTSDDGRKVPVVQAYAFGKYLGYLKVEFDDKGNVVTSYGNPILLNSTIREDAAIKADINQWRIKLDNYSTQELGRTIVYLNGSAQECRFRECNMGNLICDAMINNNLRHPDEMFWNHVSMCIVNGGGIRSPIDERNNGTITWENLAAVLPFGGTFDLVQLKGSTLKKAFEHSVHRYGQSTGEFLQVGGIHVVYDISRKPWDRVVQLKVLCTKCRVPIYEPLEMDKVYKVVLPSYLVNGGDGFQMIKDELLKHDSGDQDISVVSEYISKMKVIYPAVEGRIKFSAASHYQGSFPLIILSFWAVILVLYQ
Summary of the method: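 Rat eN, GST-fused, made in Sf9 cells and purified on GSH-agarose. 500 μM AMP in Hepes pH 7.4 with Mg2+/Ca2+, 37 °C for 15 min. Adenosine measured by capillary electrophoresis at 260 nm. Inhibitor at 6-8 concentrations spanning about 3 log units. […] Three experiments, each in duplicate.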

Row | SMILES | Ki
1 | Nc1ccc(Nc2cc(S(=O)(=O)O)c(N)c3c2C(=O)c2ccccc2C3=O)cc1S(=O)(=O)O | 10 µM
2 | Nc1ncnc2c1ncn2[C@H]1O[C@@H](COP(=O)(O)CP(=O)(O)O)[C@H](O)[C@@H]1O | 0.00087 µM
3 | Nc1ccc(Nc2cc(S(=O)(=O)O)c(N)c3c2C(=O)c2ccccc2C3=O)cc1 | 0.297 µM
4 | Nc1c(S(=O)(=O)O)cc(Nc2cccc3cc(S(=O)(=O)O)ccc23)c2c1C(=O)c1ccccc1C2=O | 15.3 µM
5 | Nc1c(S(=O)(=O)O)cc(Nc2cccc3c(S(=O)(=O)O)cccc23)c2c1C(=O)c1ccccc1C2=O | 11.7 µM
6 | Nc1c(S(=O)(=O)O)cc(Nc2cccc3cccc(S(=O)(=O)O)c23)c2c1C(=O)c1ccccc1C2=O | 6.05 µM
7 | Nc1cc(Nc2cc(S(=O)(=O)O)c(N)c3c2C(=O)c2ccccc2C3=O)ccc1S(=O)(=O)O | 25.2 µM
8 | Cc1ccc(Nc2cc(S(=O)(=O)O)c(N)c3c2C(=O)c2ccccc2C3=O)cc1 | 360 µM

What follows are compounds tested against T2, 5'-nucleotidase (Rattus norvegicus) (UniProt P21588) (assay: Inhibition of rat ecto-5'-nucleotidase expressed in Sf9 cells at 1 mM by capillary electrophoresis method).
T2 sequence (whole entry): T1 sequence (P21588 whole entry)
Summary of the method: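 Test agent at 1 mM with 500 μM AMP in 10 mM Hepes pH 7.4, 2 mM MgCl2, 1 mM CaCl2. Incubated 15 min at 37 °C, stopped at 99 °C for 10 min. Adenosine quantified by capillary electrophoresis, UV peak area at 260 nm.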

Row | SMILES | inhibition
9 | Nc1c(S(=O)(=O)O)cc(Nc2cccc(C(=O)O)c2)c2c1C(=O)c1ccccc1C2=O | 26%
10 | Nc1c(S(=O)(=O)O)cc(NCCc2ccc(Cl)cc2)c2c1C(=O)c1ccccc1C2=O | 62%
11 | Cc1ccccc1Nc1cc(S(=O)(=O)O)c(N)c2c1C(=O)c1ccccc1C2=O | 33%
12 | CC(C)Nc1cc(S(=O)(=O)O)c(N)c2c1C(=O)c1ccccc1C2=O | 15%
13 | Nc1c(S(=O)(=O)O)cc(Nc2ccccc2S(=O)(=O)O)c2c1C(=O)c1ccccc1C2=O | 14%
14 | CCOc1ccc(Nc2cc(S(=O)(=O)O)c(N)c3c2C(=O)c2ccccc2C3=O)cc1 | 31%
15 | Nc1c(S(=O)(=O)O)cc(Nc2ccc(Nc3ccccc3)cc2)c2c1C(=O)c1ccccc1C2=O | 37%
16 | Cc1ccc(C)c(Nc2cc(S(=O)(=O)O)c(N)c3c2C(=O)c2ccccc2C3=O)c1 | 26%
17 | CCOP(=O)(Cc1ccc(Nc2cc(S(=O)(=O)O)c(N)c3c2C(=O)c2ccccc2C3=O)cc1)OCC | 28%
18 | Nc1c(S(=O)(=O)O)cc(Nc2cccc3ccc(S(=O)(=O)O)cc23)c2c1C(=O)c1ccccc1C2=O | 0%
19 | Nc1c(S(=O)(=O)O)cc(Nc2ccc(Br)cc2C(=O)O)c2c1C(=O)c1ccccc1C2=O | 56%
20 | Nc1c(S(=O)(=O)O)cc(NC2CCCC2)c2c1C(=O)c1ccccc1C2=O | 51%
21 | Nc1c(S(=O)(=O)O)cc(NCc2ccccc2)c2c1C(=O)c1ccccc1C2=O | 43%
22 | COc1ccccc1Nc1cc(S(=O)(=O)O)c(N)c2c1C(=O)c1ccccc1C2=O | 9%
23 | Nc1cccc(Nc2cc(S(=O)(=O)O)c(N)c3c2C(=O)c2ccccc2C3=O)c1 | 31%
24 | Nc1c(S(=O)(=O)O)cc(Nc2ccc(Cl)cc2C(=O)O)c2c1C(=O)c1ccccc1C2=O | 52%
25 | CCOc1ccccc1Nc1cc(S(=O)(=O)O)c(N)c2c1C(=O)c1ccccc1C2=O | 56%
26 | COc1ccc(CCNc2cc(S(=O)(=O)O)c(N)c3c2C(=O)c2ccccc2C3=O)cc1OC | 44%
27 | Cc1cc(Nc2ccccc2)c2c(c1N)C(=O)c1ccccc1C2=O | 4%
28 | Nc1c(S(=O)(=O)O)cc(Nc2cc(F)ccc2C(=O)O)c2c1C(=O)c1ccccc1C2=O | 60%
29 | Nc1c(S(=O)(=O)O)cc(Nc2cc(Cl)ccc2C(=O)O)c2c1C(=O)c1ccccc1C2=O | 27%
30 | Nc1c(S(=O)(=O)O)cc(NCCc2ccccc2)c2c1C(=O)c1ccccc1C2=O | 53%
31 | Cc1cccc(Nc2cc(S(=O)(=O)O)c(N)c3c2C(=O)c2ccccc2C3=O)c1C | 39%
32 | Nc1c(S(=O)(=O)O)cc(Nc2ccc(C(=O)O)cc2)c2c1C(=O)c1ccccc1C2=O | 34%
33 | Nc1c(S(=O)(=O)O)cc(Nc2cc3ccccc3c3ccccc23)c2c1C(=O)c1ccccc1C2=O | 58%
34 | Nc1cc(Nc2cc(S(=O)(=O)O)c(N)c3c2C(=O)c2ccccc2C3=O)cc(C(=O)O)c1 | 44%
35 | Cc1ccc(Nc2cc(S(=O)(=O)O)c(N)c3c2C(=O)c2ccccc2C3=O)c(C)c1 | 47%
36 | Nc1c(S(=O)(=O)O)cc(Nc2ccc(CC(=O)O)cc2)c2c1C(=O)c1ccccc1C2=O | 26%
